The sample as a whole holds a higher share of hits than the screen did.
Fibroblast inh: antiproliferative effect on LL 47 fibroblasts – human, LL 47 cells, CellTiter-Glo luminescence, primary screen | viability, % at 10 µM | LL 47 human lung fibroblast viability, ATP luminescence; stronger effect = lower value | hit rate 1.1% among 85,000;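 active = viability at or below 50% in the single dose screen; inactive = viability above 50%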;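 also: compound exposure lasted 72 h before the ATP readout; 100% = median luminescence of untreated cell-only wells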
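Test system: LL 47 human lung fibroblasts / Incubation: 72 h compound exposure at 37 °C after overnight plating / Technique: luminescent ATP detection, CellTiter-Glo / Compound dosing: 0.1% DMSO in all compound wells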
PTEN del growth: growth suppression of PTEN-null HCT116, primary screen, cell-based, CellTiter-Glo | HCT116 PTEN-null viability, 60 h; stronger effect = lower value | viability, % at 10 µM | hit rate 1.2% among 140,000 | AID 827, 2007;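 active = viability at or below a set limit, 4 SD under the median of all tested compounds, cut at about 3.7% in these data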;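 also: PTEN knockout HCT116 line with beta catenin targeted HCT116 as companion control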
HUVEC prolif 384: inhibitors of HUVEC proliferation, primary screen, cell-based, 384-well; viability, % at 10 µM (by protocol); hit rate 1.1% among 86,000; CellTiter-Glo luminescence, 72 h; stronger effect = lower value;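 active = viability at or below 30%; inactive = viability above 30%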;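 also: 100% = median luminescence of DMSO-only cell control wells on each plate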
bCat KO growth: primary screen for growth suppressors in beta-catenin knockout HCT116 cells (colon tumor, human). viability, % at 10 µM. HCT116 beta-catenin knockout viability, CellTiter-Glo, 60 h; stronger effect = lower value. AID 818, 2007. hit rate 1.5% among 140,000;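 active = viability at or under a set limit, the compound median less 4 SD, cut at about 6% in these data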;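 also: 0% = Hyamine 1622 control at 20 µM and 100% = untreated cell control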
H69AR inhibit: proliferation blockers of H69AR lung cancer cells, primary screen, cell-based, human, 86K library | H69AR lung tumor viability, ATP luminescence, 72 h; stronger effect = lower value | viability, % at 10 µM | hit rate 6% among 85,000;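 active = viability at or below 40%; inactive = viability above 40%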;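 also: multidrug resistant small cell line overexpressing MRP-1 efflux transporter; 100% = mean luminescence of untreated control wells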
An asterisk follows results filed as active; . = no result shown.

SMILES	Fibroblast inh	PTEN del growth	HUVEC prolif 384	bCat KO growth	H69AR inhibit
O=C(CSc1ccc2c(c1)OCCO2)Nc1ccc(Cl)cn1	92	93	19*	92	99
Cc1ccc2[nH]c(=O)c(C3C(C#N)=C(N)Oc4c3ccc3cccnc43)cc2c1 (stereo not given)	69	8	4.9*	10	10*
CCOC(=O)c1[nH]c(C)c(C(=O)Nc2cc(OC)ccc2OC)c1C	60	19	56	18	28*
Cn1c(N2CCCCC2)nc2c1c(=O)n(Cc1cccc(Br)c1)c(=O)n2C	98	67	99	90	34*
CC(=O)Nc1c(O)nc(SCC(=O)Nc2c(C)cccc2C)[nH]c1=O	101	101	106	95	112
O=C(Oc1ccccc1-c1nnco1)c1ccc(Cl)cc1	34*	88	98	55	43
CCCCc1nc2ccccc2c(=O)n1NC(=O)c1c(O)c2c(n(CC(C)C)c1=O)CCCC2	76	44	113	42	9.7*
COc1ccc(C2=Nn3c(nnc3-c3ccccn3)SC2)cc1	88	46	82	56	24*
CC(=O)Nc1ccc2nc(-c3cccs3)[nH]c2c1	110	93	106	89	90
CCOC(=O)N1CCN(C(=O)C(NS(=O)(=O)c2cccc3nsnc23)c2ccccc2)CC1 (stereo not given)	95	98	86	90	85
Cc1ccc2cc(C#N)c(SCc3nnc(-c4ccccc4[N+](=O)[O-])o3)nc2c1	.	1.2*	.	1.4*	.
CCCC1(CCC)NC(=O)N(CC(=O)N2CCN(C(=O)c3ccco3)CC2)C1=O	.	89	.	93	.
CCSC1=C(C#N)C(c2ccc(C)s2)CC(=O)N1 (stereo not given)	104	.	91	.	80
Cc1sc2nc(SCc3nc(-c4ccccc4)no3)n(-c3ccccc3)c(=O)c2c1C	.	87	.	89	.
N#Cc1cn(Cc2cccc(Cl)c2)c2ccccc12	90	80	58	73	63
CCCCc1c(C)c(C#N)c2[nH]c3ccccc3n2c1=O	92	66	68	70	18*
N#Cc1cnn(-c2ncnc3sc4c(c23)CCCC4)c1N	.	80	.	85	.
CCOC(=O)c1c(CNCCN(CC)CC)n(C)c2cc(Br)c(OC)cc12	84	59	45	56	33*
COCCOC(=O)c1[nH]c2c(c1C)C(=O)CC(c1ccc(N(C)C)cc1)C2 (stereo not given)	89	86	87	82	87
COc1cccc(C2=CC(c3cccc(OC)c3OC)n3nnnc3N2)c1 (stereo not given)	.	12	.	9	.
COc1cc(NS(=O)(=O)c2ccc3c(c2)oc(=O)n3C)cc(OC)c1OC	92	28	71	31	27*
COc1ccc(N(C(=O)C(C)C)S(=O)(=O)c2cccs2)cc1	81	83	65	83	17*
Cc1ccc(C(=O)N/N=C\c2ccc([N+](=O)[O-])s2)cn1	.	2.6*	.	2.4*	.
O=C1c2ccccc2C(=O)C1c1nccc2ccccc12	.	8	.	5.0*	.
Cc1ccccc1Oc1cc(-n2ncc(Cl)c(Cl)c2=O)ncn1	.	1.9*	.	1.6*	.
SMILES	Fibroblast inh	PTEN del growth	HUVEC prolif 384	bCat KO growth	H69AR inhibit
CCOC(=O)C1=C(C)NC(=S)N(C(C)=O)C1c1ccc(Cl)cc1 (stereo not given)	90	0.9*	78	1.1*	70
COc1ccc(-c2nc(Cn3c(SCc4cccc(F)c4)nc4ccncc43)c(C)o2)cc1OC	87	68	58	64	54
CCOC(=O)c1sc(N2N=C(C)/C(=C\c3ccc(OCC(=O)OC)cc3)C2=O)nc1C	.	88	.	77	.
COCc1nnc(NC(=O)c2cc(OC)c(OC)cc2[N+](=O)[O-])s1	.	94	.	90	.
CCN1C(=O)CC2(C[N+]3(C)CCC2CC3)C1=O (stereo not given)	.	99	.	101	.
COCCN1C(=O)c2oc3ccccc3c(=O)c2C1c1ccc(OC)c(OC)c1 (stereo not given)	102	0.2*	89	0.1*	102
CN1CC=C2C(C#N)=C(N)C(C#N)(C#N)C(c3cccc(Cl)c3Cl)C2C1 (stereo not given)	78	89	71	84	15*
COC(=O)C1=C(C)N(CCc2ccc(OC)c(OC)c2)C(=O)/C1=C\N(C)C	99	115	97	104	98
COCCOC(=O)c1[nH]c2c(c1C)C(=O)CC(c1ccc(F)cc1)C2 (stereo not given)	86	27	59	28	25*
CCSc1nnc([C@H](C)NC(=O)OC(C)(C)C)o1	98	98	97	102	101
CC(C)CCn1c(N)c(S(=O)(=O)c2cccs2)c2nc3ccccc3nc21	84	22	74	30	40*
O=C(Cn1cnc2sc(-c3ccccc3)cc2c1=O)NCCc1ccccc1	69	10	39	7	26*
CCOC(=O)c1cccc(NC(=O)c2cccnc2)c1	.	103	102	106	31*
COc1cc(/C=C2/CCc3ccccc3C2=O)cc(OC)c1OC	.	4	.	10	.
C=C(C)CN1CCN(c2c(CCC#N)c(C)c(C#N)c3nc4ccccc4n23)CC1	69	3.1*	74	2.9*	38*
CCc1nc2c(cnn2-c2ccc(Cl)cc2)c(=O)n1-c1ccc2c(c1)OCCO2	91	6	94	3.3*	51
CCOc1cccc(NCc2cc3c(C(C)(C)C)nn(-c4ccccc4)c3[nH]c2=O)c1	91	92	100	84	48
CC1=C/C(=N\NC(=O)c2ccccc2)CC1	.	109	.	98	.
O=c1[nH]c2ccc(N/C(=N/S(=O)(=O)c3ccccc3)c3ccccc3)cc2[nH]1	.	99	.	89	.
COc1cccc(-c2noc(N)c2C#N)c1	97	96	100	91	28*
CC(C)(C)NC(=O)COC(=O)Cc1ccc(Cl)cc1	103	88	105	100	106
Cc1cc(C)n(CC(=O)NCc2cc(-c3nn(C)c(=O)c4ccccc34)ccc2C)n1	96	97	94	89	30*
C/C(CC(C)(C)C1CCCCC1)=N\NC(N)=S	75	13	59	4.6*	24*
O=C(c1ccco1)N1c2ccccc2Sc2ccccc21	.	65	.	69	.
COc1ccc(/C=C/c2nc3ccccc3n2Cc2ccccc2OC)cc1	.	2.8*	.	1.9*	.
O=C(Nc1nc2ccccc2s1)c1ccc(Cl)s1	105	83	98	85	79
CC(Cc1ccccc1)C(=O)NCc1ccccn1 (stereo not given)	.	84	.	94	.
N#Cc1c2n(c3c(=O)n(CC(=O)c4ccc([N+](=O)[O-])cc4)cnc13)CCCCC2	.	100	.	93	.
